Measurements from ChEMBL document CHEMBL4196172 (J Med Chem, 2018).
The source made the active and inactive calls. No cut-off for these calls is given here.

Tests used:
[1] = target: cGMP-dependent 3',5'-cyclic phosphodiesterase (Homo sapiens, UniProt O00408); test: Inhibition of PDE2A catalytic domain (580 to 919 residues) (unknown origin) expressed in Escherichia coli BL21 using 3H-cGMP as substrate after 15 mins by liquid scintillation counting
[2] = target: 3',5'-cyclic-AMP phosphodiesterase 4D (Homo sapiens, UniProt Q08499); test: Inhibition of PDE4D2 catalytic domain (86 to 413 residues) (unknown origin) expressed in Escherichia coli BL21 using 3H-cAMP as substrate after 15 mins by liquid scintillation counting
Chain of 3',5'-cyclic-AMP phosphodiesterase 4D (Q08499 whole entry, the tested form may be a part): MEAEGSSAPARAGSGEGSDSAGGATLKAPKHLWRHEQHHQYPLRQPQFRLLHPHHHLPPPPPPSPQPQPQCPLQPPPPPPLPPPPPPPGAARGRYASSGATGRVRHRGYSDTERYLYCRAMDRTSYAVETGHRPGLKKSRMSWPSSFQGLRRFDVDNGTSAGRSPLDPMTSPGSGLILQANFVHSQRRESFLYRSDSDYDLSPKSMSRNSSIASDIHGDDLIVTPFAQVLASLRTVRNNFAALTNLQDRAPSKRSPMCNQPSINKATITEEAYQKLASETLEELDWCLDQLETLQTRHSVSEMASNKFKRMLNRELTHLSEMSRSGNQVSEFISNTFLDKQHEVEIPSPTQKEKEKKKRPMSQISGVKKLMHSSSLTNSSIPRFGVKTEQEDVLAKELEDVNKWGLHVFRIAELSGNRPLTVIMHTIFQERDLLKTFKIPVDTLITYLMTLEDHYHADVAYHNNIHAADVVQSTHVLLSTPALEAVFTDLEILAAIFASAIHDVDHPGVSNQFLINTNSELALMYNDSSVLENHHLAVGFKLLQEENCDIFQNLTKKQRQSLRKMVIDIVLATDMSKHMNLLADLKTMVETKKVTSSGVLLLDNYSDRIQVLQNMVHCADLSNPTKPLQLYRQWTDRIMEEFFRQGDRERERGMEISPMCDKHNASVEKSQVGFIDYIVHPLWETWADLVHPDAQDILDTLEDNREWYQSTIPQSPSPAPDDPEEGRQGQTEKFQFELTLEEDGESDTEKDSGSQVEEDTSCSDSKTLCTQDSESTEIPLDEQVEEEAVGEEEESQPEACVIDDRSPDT

[3] = target: Cone cGMP-specific 3',5'-cyclic phosphodiesterase subunit alpha' (Homo sapiens, UniProt P51160); test: Inhibition of PDE6C catalytic domain (1 to 858 residues) (unknown origin) expressed in Escherichia coli BL21 using 3H-cGMP as substrate after 15 mins by liquid scintillation counting
Chain of Cone cGMP-specific 3',5'-cyclic phosphodiesterase subunit alpha' (P51160 whole entry, the tested form may be a part): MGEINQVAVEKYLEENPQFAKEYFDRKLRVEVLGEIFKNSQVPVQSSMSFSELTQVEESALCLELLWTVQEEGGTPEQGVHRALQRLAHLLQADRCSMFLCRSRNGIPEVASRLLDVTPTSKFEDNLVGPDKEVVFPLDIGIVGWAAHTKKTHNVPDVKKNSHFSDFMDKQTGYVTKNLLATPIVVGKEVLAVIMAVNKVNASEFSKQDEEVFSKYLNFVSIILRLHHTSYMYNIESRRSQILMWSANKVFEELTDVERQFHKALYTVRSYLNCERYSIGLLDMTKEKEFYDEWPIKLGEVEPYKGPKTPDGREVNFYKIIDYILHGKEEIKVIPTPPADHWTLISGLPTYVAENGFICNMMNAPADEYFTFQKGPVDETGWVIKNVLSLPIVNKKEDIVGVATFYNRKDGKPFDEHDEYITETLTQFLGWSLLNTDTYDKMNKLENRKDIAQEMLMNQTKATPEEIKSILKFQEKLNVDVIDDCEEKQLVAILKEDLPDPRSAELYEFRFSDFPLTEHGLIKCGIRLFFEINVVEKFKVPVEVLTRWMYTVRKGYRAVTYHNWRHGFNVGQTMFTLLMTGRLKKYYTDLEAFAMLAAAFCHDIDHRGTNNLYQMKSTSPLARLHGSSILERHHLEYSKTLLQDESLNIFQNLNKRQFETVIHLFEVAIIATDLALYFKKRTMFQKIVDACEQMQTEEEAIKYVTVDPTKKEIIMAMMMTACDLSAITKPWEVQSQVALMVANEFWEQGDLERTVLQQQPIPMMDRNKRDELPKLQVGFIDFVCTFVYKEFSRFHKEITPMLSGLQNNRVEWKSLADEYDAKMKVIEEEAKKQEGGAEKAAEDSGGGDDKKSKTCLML

[4] = target: cAMP and cAMP-inhibited cGMP 3',5'-cyclic phosphodiesterase 10A (Homo sapiens, UniProt Q9Y233); test: Inhibition of PDE10A catalytic domain (449 to 770 residues) (unknown origin) expressed in Escherichia coli BL21 using 3H-cAMP as substrate after 15 mins by liquid scintillation counting
[5] = target: Dual 3',5'-cyclic-AMP and -GMP phosphodiesterase 11A (Homo sapiens, UniProt Q9HCR9); test: Inhibition of PDE11A catalytic domain (588 to 911 residues) (unknown origin) expressed in Escherichia coli BL21 using 3H-cAMP as substrate after 15 mins by liquid scintillation counting
Chain of Dual 3',5'-cyclic-AMP and -GMP phosphodiesterase 11A (Q9HCR9 whole entry, the tested form may be a part): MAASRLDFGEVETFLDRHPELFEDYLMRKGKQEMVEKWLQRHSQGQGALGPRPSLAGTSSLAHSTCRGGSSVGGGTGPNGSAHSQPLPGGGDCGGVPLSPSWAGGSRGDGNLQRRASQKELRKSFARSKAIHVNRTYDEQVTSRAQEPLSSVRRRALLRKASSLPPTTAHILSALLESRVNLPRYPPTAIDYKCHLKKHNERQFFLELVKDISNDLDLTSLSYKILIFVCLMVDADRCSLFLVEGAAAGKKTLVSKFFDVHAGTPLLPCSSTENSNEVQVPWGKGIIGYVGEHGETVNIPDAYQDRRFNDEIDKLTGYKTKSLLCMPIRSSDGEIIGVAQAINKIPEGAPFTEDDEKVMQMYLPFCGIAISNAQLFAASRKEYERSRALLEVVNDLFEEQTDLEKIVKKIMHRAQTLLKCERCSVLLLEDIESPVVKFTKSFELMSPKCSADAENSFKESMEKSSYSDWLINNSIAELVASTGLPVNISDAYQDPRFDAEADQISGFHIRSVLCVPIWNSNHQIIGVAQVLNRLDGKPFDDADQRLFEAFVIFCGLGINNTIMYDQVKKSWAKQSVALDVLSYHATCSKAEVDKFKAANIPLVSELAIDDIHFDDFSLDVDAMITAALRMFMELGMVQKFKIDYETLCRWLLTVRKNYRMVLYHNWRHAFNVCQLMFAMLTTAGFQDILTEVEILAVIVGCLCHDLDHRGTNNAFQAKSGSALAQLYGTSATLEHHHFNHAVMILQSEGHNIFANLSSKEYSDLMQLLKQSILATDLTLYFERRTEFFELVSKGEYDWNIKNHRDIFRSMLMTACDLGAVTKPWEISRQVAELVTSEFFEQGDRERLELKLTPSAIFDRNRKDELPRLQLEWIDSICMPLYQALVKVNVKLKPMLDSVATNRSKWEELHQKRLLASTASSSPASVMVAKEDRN

[6] = Half life in rat liver microsomes at 0.5 uM; assay type: ADME, microsome
[7] = Intrinsic clearance in rat liver microsomes at 0.5 uM; assay type: ADME, microsome
[8] = Apparent clearance in rat liver microsomes at 0.5 uM; assay type: ADME, microsome; details: read-out: CLH(app)
[9] = target: Voltage-gated inwardly rectifying potassium channel KCNH2 (Homo sapiens, UniProt Q12809); test: Inhibition of human ERG expressed in CHO cells by automated patch clamp assay; assay type: cell-based
Chain of Voltage-gated inwardly rectifying potassium channel KCNH2 (Q12809 whole entry): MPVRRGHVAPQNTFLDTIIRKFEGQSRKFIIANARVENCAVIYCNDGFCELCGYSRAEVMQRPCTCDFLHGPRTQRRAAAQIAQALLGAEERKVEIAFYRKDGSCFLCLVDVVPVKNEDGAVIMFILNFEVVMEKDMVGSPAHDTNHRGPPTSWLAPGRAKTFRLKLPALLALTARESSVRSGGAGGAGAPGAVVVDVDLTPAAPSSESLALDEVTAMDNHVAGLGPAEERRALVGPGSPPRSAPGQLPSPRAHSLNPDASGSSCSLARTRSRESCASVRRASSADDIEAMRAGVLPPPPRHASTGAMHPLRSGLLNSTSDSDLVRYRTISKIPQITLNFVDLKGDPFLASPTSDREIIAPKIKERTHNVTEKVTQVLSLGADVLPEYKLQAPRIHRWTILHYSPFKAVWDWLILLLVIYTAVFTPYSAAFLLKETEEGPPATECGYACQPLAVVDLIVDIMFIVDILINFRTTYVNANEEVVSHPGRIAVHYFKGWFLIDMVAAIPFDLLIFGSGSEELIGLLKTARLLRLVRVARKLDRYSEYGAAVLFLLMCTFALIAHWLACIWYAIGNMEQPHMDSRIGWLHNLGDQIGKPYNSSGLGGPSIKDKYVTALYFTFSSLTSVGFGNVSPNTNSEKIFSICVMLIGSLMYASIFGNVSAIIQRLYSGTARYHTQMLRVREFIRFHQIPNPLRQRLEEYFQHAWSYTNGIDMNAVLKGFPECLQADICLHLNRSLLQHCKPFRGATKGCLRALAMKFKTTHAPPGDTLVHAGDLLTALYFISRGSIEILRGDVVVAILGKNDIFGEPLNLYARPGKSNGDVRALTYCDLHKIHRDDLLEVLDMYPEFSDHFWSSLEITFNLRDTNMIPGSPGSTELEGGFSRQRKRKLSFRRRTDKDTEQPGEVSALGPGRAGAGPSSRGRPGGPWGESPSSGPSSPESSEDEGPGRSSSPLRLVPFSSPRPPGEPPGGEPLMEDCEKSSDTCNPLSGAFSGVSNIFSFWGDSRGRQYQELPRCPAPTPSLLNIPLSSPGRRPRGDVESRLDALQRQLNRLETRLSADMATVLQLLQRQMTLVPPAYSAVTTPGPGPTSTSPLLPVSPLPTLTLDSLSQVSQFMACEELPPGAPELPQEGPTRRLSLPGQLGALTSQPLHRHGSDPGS

[10] = target: T1, Cytochrome P450 1A2 (Homo sapiens, UniProt P05177); test: Inhibition of CYP1A2 in human liver microsomes in presence of NADPH; assay type: ADME
T1 sequence (P05177 whole entry): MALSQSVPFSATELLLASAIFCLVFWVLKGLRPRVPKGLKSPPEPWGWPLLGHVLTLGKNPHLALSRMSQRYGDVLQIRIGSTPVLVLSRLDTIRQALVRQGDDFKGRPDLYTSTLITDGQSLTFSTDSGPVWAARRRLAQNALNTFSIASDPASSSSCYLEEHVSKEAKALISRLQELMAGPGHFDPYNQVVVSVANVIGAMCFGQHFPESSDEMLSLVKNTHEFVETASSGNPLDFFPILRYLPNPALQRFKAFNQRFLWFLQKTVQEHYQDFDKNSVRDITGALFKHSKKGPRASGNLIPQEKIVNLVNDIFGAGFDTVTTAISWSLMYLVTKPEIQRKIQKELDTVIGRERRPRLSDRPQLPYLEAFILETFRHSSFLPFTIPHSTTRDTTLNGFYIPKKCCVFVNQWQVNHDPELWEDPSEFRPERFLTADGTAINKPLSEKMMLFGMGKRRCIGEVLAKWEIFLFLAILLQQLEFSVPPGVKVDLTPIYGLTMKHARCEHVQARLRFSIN

[11] = target: T2, Cytochrome P450 2B6 (Homo sapiens, UniProt P20813); test: Inhibition of CYP2B6 in human liver microsomes in presence of NADPH; assay type: ADME
T2 sequence (P20813 whole entry): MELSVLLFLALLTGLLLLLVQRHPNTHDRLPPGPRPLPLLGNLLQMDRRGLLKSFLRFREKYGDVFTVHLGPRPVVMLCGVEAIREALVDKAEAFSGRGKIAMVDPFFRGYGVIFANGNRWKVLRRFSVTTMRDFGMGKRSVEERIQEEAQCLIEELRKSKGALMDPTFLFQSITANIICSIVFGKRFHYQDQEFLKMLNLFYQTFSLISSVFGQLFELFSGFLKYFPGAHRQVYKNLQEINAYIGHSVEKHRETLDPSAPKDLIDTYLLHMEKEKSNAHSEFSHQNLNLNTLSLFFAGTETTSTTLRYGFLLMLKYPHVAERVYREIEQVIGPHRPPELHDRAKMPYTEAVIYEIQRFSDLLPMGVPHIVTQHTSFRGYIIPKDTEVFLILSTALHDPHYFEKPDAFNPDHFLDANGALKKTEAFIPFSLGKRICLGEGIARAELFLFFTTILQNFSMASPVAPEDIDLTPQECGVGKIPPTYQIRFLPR

[12] = target: Cytochrome P450 3A4 (Homo sapiens, UniProt P08684); test: Inhibition of CYP3A4 in human liver microsomes in presence of NADPH; assay type: ADME
Chain of Cytochrome P450 3A4 (P08684 whole entry): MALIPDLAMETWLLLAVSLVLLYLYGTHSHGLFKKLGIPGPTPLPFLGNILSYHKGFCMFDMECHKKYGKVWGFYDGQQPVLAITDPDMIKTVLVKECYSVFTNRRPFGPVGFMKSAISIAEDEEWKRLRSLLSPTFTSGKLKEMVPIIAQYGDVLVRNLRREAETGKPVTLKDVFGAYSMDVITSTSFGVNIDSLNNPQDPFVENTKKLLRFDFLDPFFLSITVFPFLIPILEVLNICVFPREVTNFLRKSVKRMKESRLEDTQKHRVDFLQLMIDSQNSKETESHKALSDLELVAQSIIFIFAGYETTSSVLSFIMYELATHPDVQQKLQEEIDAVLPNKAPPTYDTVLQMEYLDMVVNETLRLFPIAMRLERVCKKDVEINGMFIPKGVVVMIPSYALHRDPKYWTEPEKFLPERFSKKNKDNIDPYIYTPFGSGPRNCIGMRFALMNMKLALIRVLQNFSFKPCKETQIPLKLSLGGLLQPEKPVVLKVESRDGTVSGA

[13] = target: Cytochrome P450 2C9 (Homo sapiens, UniProt P11712); test: Inhibition of CYP2C9 in human liver microsomes in presence of NADPH; assay type: ADME
Chain of Cytochrome P450 2C9 (P11712 whole entry): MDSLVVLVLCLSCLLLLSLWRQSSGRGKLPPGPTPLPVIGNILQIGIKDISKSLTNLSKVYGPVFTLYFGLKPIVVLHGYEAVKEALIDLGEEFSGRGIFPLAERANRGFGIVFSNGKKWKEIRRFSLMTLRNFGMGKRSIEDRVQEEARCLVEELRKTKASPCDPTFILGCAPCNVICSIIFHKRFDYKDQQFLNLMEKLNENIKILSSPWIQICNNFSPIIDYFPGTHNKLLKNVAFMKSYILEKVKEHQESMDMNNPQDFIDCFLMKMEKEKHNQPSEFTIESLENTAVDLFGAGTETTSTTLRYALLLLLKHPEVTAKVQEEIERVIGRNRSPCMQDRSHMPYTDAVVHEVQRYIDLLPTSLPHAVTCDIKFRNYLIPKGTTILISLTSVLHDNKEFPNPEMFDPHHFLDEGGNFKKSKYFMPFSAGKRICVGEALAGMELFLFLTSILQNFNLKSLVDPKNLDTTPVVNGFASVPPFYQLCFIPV

[14] = Protein binding in human plasma at 1 uM after 4 hrs by LC/MS/MS analysis; assay type: ADME, cell-free; details: read-out: PPB (converted)
[15] = tested on: Mus musculus; test: Acute toxicity in KM mouse up to 1.5 g/kg, po administered as single dose measured after 14 days; assay type: organism-based; details: in vivo, 1500 mg/kg, 336 h
[16] = tested on: Rattus norvegicus; test: Anti-hypertensive activity in MCT-induced pulmonary hypertension Wistar rat model assessed as mean pulmonary artery pressure at 1.25 mg/kg, po administered for 3 weeks (reference value: 52.55 mmHg); assay type: functional
Summary of the method: (§1)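 PAH was induced in rats by monocrotaline (MCT) injection and confirmed after 3 weeks against an untreated control group. Treated groups received oral dosing and were compared with the MCT model group. Read-outs were mean pulmonary artery pressure, right ventricle hypertrophy index, and small pulmonary artery wall thickness as % of external diameter. Data are mean ± S.E.M., n = 6-9/group.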

[17] = tested on: Rattus norvegicus; test: Anti-hypertensive activity in MCT-induced pulmonary hypertension Wistar rat model assessed as reduction in RVHI at 1.25 mg/kg, po administered for 3 weeks; assay type: functional, organism-based; summary of the method: as §1
[18] = tested on: Rattus norvegicus; test: Anti-hypertensive activity in MCT-induced pulmonary hypertension Wistar rat model assessed as reduction in wall thickness percentage at 1.25 mg/kg, po administered for 3 weeks; assay type: functional, organism-based; summary of the method: as §1
[19] = Metabolic stability in rat liver microsomes assessed as stability rate constant at 0.5 uM; assay type: ADME, microsome
[20] = tested on: Rattus norvegicus; test: Anti-hypertensive activity in MCT-induced pulmonary hypertension Wistar rat model assessed as mean pulmonary artery pressure at 10 mg/kg, po administered for 3 weeks (reference value: 52.55 mmHg); assay type: functional; summary of the method: as §1
[21] = target: cGMP-specific 3',5'-cyclic phosphodiesterase (Homo sapiens, UniProt O76074); test: Inhibition of human PDE5A1 catalytic domain (535 to 860 residues) expressed in Escherichia coli BL21 using 3H-cGMP as substrate after 15 mins by liquid scintillation counting
[22] = Hepatic extraction ratio in rat liver microsomes at 0.5 uM; assay type: ADME, microsome; details: read-out: ERH
[23] = tested on: Rattus norvegicus; test: Anti-hypertensive activity in MCT-induced pulmonary hypertension Wistar rat model assessed as reduction in RVHI at 10 mg/kg, po administered for 3 weeks; assay type: functional, organism-based; summary of the method: as §1
[24] = tested on: Rattus norvegicus; test: Anti-hypertensive activity in MCT-induced pulmonary hypertension Wistar rat model assessed as reduction in wall thickness percentage at 10 mg/kg, po administered for 3 weeks; assay type: functional, organism-based; summary of the method: as §1
[25] = species on record: Homo sapiens; test: Selectivity ratio of IC50 for PDE11A catalytic domain (588 to 911 residues) (unknown origin) to IC50 for human PDE5A1 catalytic domain (535 to 860 residues)

COCCNc1cc(O)c2c(=O)c3c(-c4nccs4)[nH]c(Cc4ccc5c(c4)OCO5)c3oc2c1 showed an IC50 [1] of 106 nM, an IC50 [2] of 43 nM and an IC50 [3] of 1.2 nM. The IC50 [4] was 46 nM, the IC50 [5] was 39 nM and the half-life at 0.5 µM [6] was 15.1 to 18.3 min. For the same compound, the Intrinsic clearance (CLint) [7] was 75.6 to 92 µL/min/mg, the CLint scaled at 0.5 µM [8] was 136 to 165 mL/min/kg and the IC50 [9] was > 30000 nM. For the same compound, the IC50 [10] was > 10000 nM, the IC50 [11] was > 10000 nM and the IC50 [12] was > 10000 nM. The IC50 [13] was 135 nM, the fraction unbound at 4 h, 1 µM [14] was 0.023 and the Activity [15] was “Non-Toxic”. The Activity [16] was 19.94 mmHg, the Activity [17] was “Active” and the Activity [18] was “Active”. The K [19] was 0.0378 to 0.046.
In the case of CCCc1nn(C)c2c(=O)[nH]c(-c3cc(S(=O)(=O)N4CCN(C)CC4)ccc3OCC)nc12.O=C(O)CC(O)(CC(=O)O)C(=O)O [SILDENAFIL CITRATE], the Activity [20] is reported as 20.86 mmHg.
With CN1CCN(CCNc2cc(O)c3c(=O)c4c(-c5nccs5)[nH]c(Cc5ccc6c(c5)OCO6)c4oc3c2)CC1 the IC50 [21] was 0.39 nM, the half-life at 0.5 µM [6] was 5.26 min and the “Intrinsic clearance (CLint)” value [7] was 263.4 µL/min/mg. The CLint scaled at 0.5 µM [8] was 472 mL/min/kg, the hepatic extraction ratio at 0.5 µM [22] was 0.9 and the K [19] was 0.1317.
For O=c1c2cc(F)cc(F)c2oc2c(Cc3ccc4c(c3)OCO4)[nH]c(-c3nccs3)c12, the IC50 [21] was 1.63 nM.
With O=c1c2ccc(Cl)cc2oc2c(Cc3ccc4c(c3)OCO4)[nH]c(-c3nccs3)c12 the IC50 [21] was 2.64 nM.
In the case of CNc1cc(O)c2c(=O)c3c(-c4nccs4)[nH]c(Cc4ccc5c(c4)OCO5)c3oc2c1, the IC50 [21] is reported as 0.52 nM.
O=c1c2cc(Br)ccc2oc2c(Cc3ccc4c(c3)OCO4)[nH]c(-c3nccs3)c12 gave an IC50 [21] of 3.82 nM.
O=c1c2c(F)cc(Br)cc2oc2c(Cc3ccc4c(c3)OCO4)[nH]c(-c3nccs3)c12 showed an IC50 [21] of 2.37 nM.
For O=c1c2c(O)cc(NCCN3CCOCC3)cc2oc2c(Cc3ccc4c(c3)OCO4)[nH]c(-c3nccs3)c12, the IC50 [21] was 0.79 nM.
With COc1ccc2c(=O)c3c(-c4nccs4)[nH]c(Cc4ccc5c(c4)OCO5)c3oc2c1 the IC50 [21] was 2.64 nM.
In the case of O=c1c2c(F)cccc2oc2c(Cc3ccc4c(c3)OCO4)[nH]c(-c3nccs3)c12, the IC50 [21] is reported as 1.41 nM, the half-life at 0.5 µM [6] is reported as 9.52 min and the “Intrinsic clearance (CLint)” value [7] is reported as 145.6 µL/min/mg. The CLint scaled at 0.5 µM [8] was 262 mL/min/kg, the hepatic extraction ratio at 0.5 µM [22] was 0.83 and the K [19] was 0.0728.
O=c1c2cc(F)ccc2oc2c(Cc3ccc4c(c3)OCO4)[nH]c(-c3nccs3)c12 gave an IC50 [21] of 4.03 nM.
O=c1c2c(O)cccc2oc2c(Cc3ccc4c(c3)OCO4)[nH]c(-c3nccs3)c12 gave an IC50 [21] of 1.05 nM.
With CCCc1nn(C)c2c(=O)[nH]c(-c3cc(S(=O)(=O)N4CCN(C)CC4)ccc3OCC)nc12 [listing 1 of 2 here] the half-life at 0.5 µM [6] was 5.37 min, the “Intrinsic clearance (CLint)” value [7] was 258.2 µL/min/mg and the CLint scaled at 0.5 µM [8] was 463 mL/min/kg. It also gave a K [19] of 0.1291.
In the case of CCCc1nn(C)c2c(=O)[nH]c(-c3cc(S(=O)(=O)N4CCN(C)CC4)ccc3OCC)nc12 [listing 2 of 2 here], the Activity [23] is reported as “Active” and the Activity [24] is reported as “Active”.
Work on COc1c(Cl)ccc2oc3c(Cc4ccc5c(c4)OCO5)[nH]c(-c4nccs4)c3c(=O)c12 yielded an IC50 [21] of 6.82 nM.
Work on O=c1c2cc(Cl)ccc2oc2c(Cc3ccc4c(c3)OCO4)[nH]c(-c3nccs3)c12 yielded an IC50 [21] of 9.63 nM.
In the case of O=c1c2cc(Cl)cc(Br)c2oc2c(Cc3ccc4c(c3)OCO4)[nH]c(-c3nccs3)c12, the IC50 [21] is reported as 3.04 nM.
Compound O=c1c2cccc(Cl)c2oc2c(Cc3ccc4c(c3)OCO4)[nH]c(-c3nccs3)c12 has an IC50 [21] of 2.09 nM.
In the case of COc1cccc2oc3c(Cc4ccc5c(c4)OCO5)[nH]c(-c4nccs4)c3c(=O)c12, the IC50 [21] is reported as 4.38 nM.
In the case of O=c1c2ccc(F)cc2oc2c(Cc3ccc4c(c3)OCO4)[nH]c(-c3nccs3)c12, the IC50 [21] is reported as 2.38 nM.
For CN1CC(=O)N2[C@H](c3ccc4c(c3)OCO4)c3[nH]c4ccccc4c3C[C@@H]2C1=O, the Ratio IC50 [25] was 20.
O=c1c2ccc(Br)cc2oc2c(Cc3ccc4c(c3)OCO4)[nH]c(-c3nccs3)c12 gave an IC50 [21] of 1.58 nM.
